High-throughput results from PubChem BioAssay.
S100A4 inh HTS = inhibitors of human S100A4 binding to myosin IIA peptide; S100A4/TAMRA-MyoIIA peptide fluorescence polarization; inhibition, % at 10.7 µM; 0.14% of 360,000 active; AID 652163;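 active = mean inhibition of at least 70% across replicates, with every replicate also reaching that level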
Target sequence (P26447 whole entry, looked up): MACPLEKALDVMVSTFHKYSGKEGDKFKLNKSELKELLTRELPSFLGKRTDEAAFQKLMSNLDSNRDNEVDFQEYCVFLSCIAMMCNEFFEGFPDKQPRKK
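Test system: S100A4 monomer protein; Medium: HEPES pH 7.2 with CaCl2, KCl, NaCl, DTT, Triton; Probe or stimulus: TAMRA-labelled myosin IIA heavy-chain peptide probe, 5 nM; Doses: one dose per compound; Times: polarization read 5 min after assay mix addition, stable 5–60 min; Benchmarks: neutral control DMSO, positive control TFP.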
ERAP1 inh = inhibitors of human ERAP1 aminopeptidase. recombinant ERAP1, Leu-AMC fluorescence, 60 min. inhibition, % at 10.7 µM. 0.15% of 340,000 active. AID 652197. Q9NZ08;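 active = mean replicate inhibition of at least 30%, or all replicates individually reaching that 30% level; inactive = mean below 30% and not every replicate reaching it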;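 also: 0% = neutral control wells and 100% = L-leucinethiol positive control wells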
SIRT5 inh = blocks human SIRT5 desuccinylation of peptide; Q9NXA8; 1.1% of 330,000 active; AID 652115; inhibition, % at 15 µM; Purified SirT5, succinyl-peptide AMC, trypsin-coupled fluorescence; in the data active = inhibition above about 15%
Target sequence (Q9NXA8 whole entry, looked up): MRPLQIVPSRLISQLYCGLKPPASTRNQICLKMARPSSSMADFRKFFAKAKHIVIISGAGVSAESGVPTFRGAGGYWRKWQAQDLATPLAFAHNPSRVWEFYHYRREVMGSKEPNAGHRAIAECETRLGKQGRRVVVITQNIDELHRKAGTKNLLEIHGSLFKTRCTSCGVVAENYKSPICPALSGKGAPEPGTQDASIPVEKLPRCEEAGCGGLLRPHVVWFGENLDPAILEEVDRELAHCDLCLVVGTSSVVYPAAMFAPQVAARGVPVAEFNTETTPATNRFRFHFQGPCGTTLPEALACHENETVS
rRNA inh HTS = inhibits bacterial ribosomal RNA function over humanized ribosomes; E. coli WT GFP vs humanized-ribosome RFP mutants, fluorescence, 24 h; stronger effect = lower value; DMSO median 0, no signal -100; GFP signal change (wild-type ribosome), % (no concentration beside the values); 1.6% of 350,000 active; AID 720706;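 active = significant combined selectivity score with lowered wild-type GFP, culture density cut under 30%, mutant RFP and density less affected; inactive = any of these conditions unmet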
MLL AF4-AF9 inh = MLL-AF4/AF9 protein interaction inhibition; P42568; AlphaScreen, biotin-AF4 peptide binding to FLAG-AF9; inhibition, % at 10 µM; 0.47% of 350,000 active; AID 651704;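 active = every replicate reaching a set inhibition limit, whatever the replicate mean, cut at about 25% in these data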;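 also: 0% = plate neutral control median and 100% = total signal loss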
E-selectin induc = induces E-selectin expression in human endothelial cells; P16581; HUVEC E-selectin immunofluorescence imaging; normalized: neutral wells 0, TNF-alpha wells 100; activation, % at 7.58 µM; 0.37% of 260,000 active; AID 686992;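 active = mean E-selectin-positive cell signal at least 10% of the positive control, reached in at least 60% of replicates, without over 20% cell loss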
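System: HUVEC / Compound: single concentration / Signal: immunofluorescence imaging / Read-out: percent E-selectin-positive cells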
* hit, by the source's call; . = not tested or not shown. Sampled rows, rich in hits. Any-hit rate of the full collection: about 3.4%.

SMILES	S100A4 inh HTS	ERAP1 inh	SIRT5 inh	rRNA inh HTS	MLL AF4-AF9 inh	E-selectin induc
O=C(Nc1ccc(Cl)cc1)N1C[C@@H]2[C@H](c3ccccc31)[C@H](CO)N2C(=O)c1ccccn1	.	.	-0.2	-52.6*	.	0.4
C[C@@H]1CN([C@H](C)CO)C(=O)Cc2cc(NC(=O)Cn3cnnn3)ccc2O[C@@H]1CN(C)C(=O)Nc1cccc2ccccc12	.	.	.	5.5	.	-4.0
COc1ccc(C(=O)Nc2ccc(Nc3ccccc3)cc2)cc1[N+](=O)[O-]	2.1	-4.3	0.7	-15.2*	2.3	0.2
Cc1nnc(-c2ccc(Cl)cc2)nc1NCCN(C)C	5.8	0.1	17.6*	16.9	-0.5	.
C[C@H](CO)N1C[C@H](C)[C@@H](CN(C)S(=O)(=O)c2cccs2)Oc2c(NS(=O)(=O)c3ccc(F)cc3)cccc2C1=O	7.4	1.6	-1.8	-10.6	-2.3	-3.5
CC(C)NC(=O)N(C)C[C@@H]1OCCCC[C@H](C)Oc2ccc(NS(=O)(=O)c3ccc(Cl)cc3)cc2C(=O)N([C@H](C)CO)C[C@H]1C	-14.5	1.9	0.5	-3.7	2.4	-0.1
Cc1ccc(C=Nc2ccccc2C(N)=O)o1	-1.7	-4.6	-2.2	4.8	-9.5	-1.6
C[C@H](NC(=O)[C@@H]1[C@@H](CO)[C@@H]2Cn3c(ccc(C4=CCCC4)c3=O)[C@H]1N2C(=O)C1CC1)c1ccccc1	-2.7	2.0	-11.5	-3.7	0.9	-0.3
C[C@@H]1CN([C@H](C)CO)C(=O)c2cccc(NC(=O)CCCCCC(=O)Nc3ccccc3N)c2O[C@H]1CN(C)C(=O)Nc1ccc2c(c1)OCO2	1.7	-6.8	6.9	-3.3	6.0	0.1
Cc1nc2ccccc2n2c(-c3ccccc3)c3c(=O)n(C)c(=O)n(C)c3c12	0.4	7.5	0.3	-34.0*	.	.
O=C(Nc1cc(F)ccc1F)N1CC(=O)N2[C@H](CO)[C@H](c3ccc(C#CC4CCCCC4)cc3)[C@H]2C1	3.4	-1.9	8.4	1.8	3.7	0.0
CN1CCN(C2CN(Cc3cn(Cc4ccccc4C(F)(F)F)nn3)S(=O)(=O)C2)CC1 (centres undefined)	1.4	-2.7	-1.9	-3.0	-2.5	-0.1
O=C(N/N=C/C1CC=CCC1)c1cc(Br)ccc1O (centres undefined)	-2.2	-2.3	3.0	6.4	-0.8	0.6
Cc1noc(C)c1S(=O)(=O)N(C)C[C@@H]1Oc2ccc(NS(=O)(=O)c3cccs3)cc2CC(=O)N([C@H](C)CO)C[C@@H]1C	-0.8	.	.	1.7	5.7	-0.3
COc1ccc(S(=O)(=O)N2C[C@@H](O)COC[C@@H]3O[C@@H](CC(=O)NCc4ccc(Cl)c(Cl)c4)CC[C@H]32)cc1	17.5	-0.2	15.3*	-19.4	4.2	-0.2
C[C@@H]1CN([C@H](C)CO)C(=O)Cc2cc(NC(=O)Nc3ccc4c(c3)OCO4)ccc2O[C@H]1CN(C)CC1CCCCC1	6.6	2.5	17.5*	-10.6	2.0	-0.4
CO[C@@H]1CN(C)C(=O)c2ccc(NC(=O)c3ccc(F)cc3)cc2OC[C@@H](C)N(C)C[C@H]1C	-4.4	-1.5	-0.2	0.6	0.7	0.0
COc1cccc(S(=O)(=O)N2C[C@H](O)COC[C@H]3O[C@H](CC(=O)N4CCOCC4)CC[C@@H]32)c1	-6.2	-1.8	-6.3	2.3	-1.9	0.1
O=C1CNC[C@@H]2[C@H](c3ccc(C4=CCCC4)cc3)[C@H](CO)N12	-10.1	0.7	5.6	-2.1	-0.3	0.3
CC(C)NC(=O)Nc1ccc2c(c1)C(=O)N([C@H](C)CO)C[C@H](C)[C@H](CN(C)Cc1ccc(-c3ccccc3)cc1)O2	6.3	-0.4	30.9*	-41.2	2.2	-0.2
CC(C)CC#Cc1ccc2c(c1)O[C@@H](CN(C)C(=O)C1CCCCC1)[C@H](C)CN([C@@H](C)CO)S2(=O)=O	-16.2	-1.3	16.8*	-2.0	1.7	-1.0
COc1ccccc1C#Cc1ccc([C@@H]2[C@@H](CO)N3CCCCN(C(=O)C4CCCC4)C[C@@H]23)cc1	-3.1	2.8	9.9	.	-5.8	.
Cn1c(C(=O)N2CCOCC2)cc2c(=O)n3ccccc3nc21	-6.1	57.5*	-51.4	8.9	-1.1	-0.4
CCOCCCNC(=O)/C(C#N)=C/c1cc(C)c(O)c(C)c1	-6.5	1.3	23.3*	7.7	-1.3	4.0
Cc1onc(-c2c(Cl)cccc2Cl)c1C(=O)NC1CCCCC1	-0.2	-1.3	-1.7	-40.5	-4.4	.
SMILES	S100A4 inh HTS	ERAP1 inh	SIRT5 inh	rRNA inh HTS	MLL AF4-AF9 inh	E-selectin induc
CO[C@@H](CN(C)Cc1ccc2c(c1)OCO2)[C@@H](C)CN(C(=O)Nc1ccc(F)cc1)[C@H](C)CO	-3.0	-0.4	20.9*	-0.9	-5.7	0.2
Cc1cccc(NC(=O)Cc2ccc(NC3=NC4CS(=O)(=O)CC4S3)cc2)c1 (centres undefined)	4.3	1.4	0.9	2.8	-11.3	5.2
COc1ncnc2c1ncn2CCCN1CCN(c2ccccn2)CC1	3.1	3.2	27.7*	4.3	-1.2	-0.3
CCOC(=O)CN(C)Cc1cn(C)nc1-c1ccc(Oc2ccccc2)cc1	-25.3	0.3	-0.6	-19.5*	3.6	0.1
CN(C)c1ccc(/C=C2\N=C(C(C)(C)C)OC2=O)cc1	-2.8	1.8	18.1*	13.1	9.4	.
COc1ccc(-c2csc(=Nc3ccccc3)n2CCO)cc1	-7.5	-1.1	-0.9	-23.1	37.9*	.
Cc1nc(C)c(C(=O)O)c(-c2ccsc2)c1C(=O)O	-5.3	.	-3.2	11.5	-1.6	.
C=CCC1=C/C(=C\c2c(N)n3nc(CC(=O)N4CCCC4)sc3nc2=O)C=C(OC)C1=O	-6.7	3.4	20.1*	-3.8	2.6	.
C[C@@H]1CN([C@@H](C)CO)C(=O)Cc2cc(N(C)C)ccc2O[C@H]1CN(C)S(=O)(=O)c1cn(C)cn1	3.0	-1.7	0.6	3.0	-4.0	0.0
C[C@H](CO)N1C[C@H](C)[C@@H](CN(C)CC2CC2)Oc2cc(-c3cccc(C#N)c3)ccc2S1(=O)=O	2.5	-0.5	16.0*	-0.1	1.0	-0.3
C[C@@H]1CN([C@@H](C)CO)C(=O)c2cc(C#C[C@@H](C)O)cnc2O[C@H]1CN(C)C(=O)c1ccccc1F	-16.5	1.6	-2.6	-0.3	-0.6	.
CC(C)NC(=O)N1CC2(C1)[C@H](c1ccccc1)[C@@H](CO)N2C(=O)C1CCCCC1	-4.9	0.4	5.7	4.3	-2.3	0.3
C[C@@H]1CN([C@H](C)CO)C(=O)c2cc(-c3cccnc3)cnc2O[C@H]1CN(C)C(=O)Cc1cccnc1	6.4	2.5	1.0	0.3	-2.3	0.4
COc1ccc(NC(=O)N(C)C[C@H]2Oc3ccc(NC(=O)Nc4ccccc4)cc3CC(=O)N([C@@H](C)CO)C[C@H]2C)cc1	2.4	-1.9	-0.5	0.7	-0.7	0.8
O=C(N/N=C/c1c[nH]c2ccccc12)c1cccs1	-2.7	2.6	0.1	-10.6	11.4	-0.3
NC(=O)c1cc(Cl)cn(-c2ccccc2)c1=O	-8.5	-2.4	1.0	11.5	49.8*	-0.2
Cc1ccc(NS(=O)(=O)c2ccc3c(c2)N(C)CCO3)cc1	-3.2	-4.0	21.8*	-18.6	6.2	0.0
CO[C@H]1CN(C)C(=O)c2ccc(NC(=O)Nc3cc(Cl)cc(Cl)c3)cc2OC[C@@H](C)NC[C@@H]1C	-8.2	-1.6	1.4*	-15.1	6.0	-0.1
O=c1[nH]c(CN2CCN(S(=O)(=O)/C=C/c3ccccc3)CC2)nc2ccccc12	7.1	4.6	15.7*	-2.0	2.7	.
Cc1ccc(S(=O)(=O)N(C)C[C@@H]2Oc3c(NS(=O)(=O)c4cn(C)cn4)cccc3C(=O)N([C@H](C)CO)C[C@@H]2C)cc1	-26.8	1.2	-12.1	-0.3	-2.8	0.2
